# Experimental data pooled from the literature.
# Lines come from different studies, so protocols differ.
# Target: Calcium/calmodulin-dependent protein kinase type II subunit delta (CAMK2D, Homo sapiens, UniProt Q13557)
SMILES,test,conditions,remaining binding
O=C(c1ccc(Nc2nccc(-c3cc4ccccc4s3)n2)cc1)N1CCC(N2CCCC2)CC1,"binding, competition with immobilised ligand",1 µM,81%
CNC(=O)[C@@H]1CC[C@@H](n2c(-c3ccc4cnccc4c3)nc3ccc(C(=O)NCc4cccc(C(N)=O)c4)cc32)C1,"binding, competition with immobilised ligand",1 µM,87%
c1cncc(-c2cccc(Nc3nccc(NC4CCCCC4)n3)c2)c1,"binding, competition with immobilised ligand",10 µM,92%
O=C(Nc1c[nH]nc1C(=O)NC1CCNCC1)c1cc(F)cc(F)c1,"binding, competition with immobilised ligand",1 µM,100%
COc1cc(-c2cn(C3CCc4ccccc4N(CC(F)(F)F)C3=O)nn2)ccc1-n1ccc(C)n1 (stereo not shown),"cell-free assay, competition with immobilised ligand",1 µM,100%
CCN1CCN(Cc2ccc(C(=O)Nc3ccc(C)c(Oc4ccc5c(c4)CC(=O)N5)c3)cc2C(F)(F)F)CC1,"binding, competition with immobilised ligand",1 µM,100%
O=C(NCCCN1CCOCC1)c1ccc(Nc2ncc(Cl)c(-c3ccc(Cl)s3)n2)cc1,"binding, competition with immobilised ligand",1 µM,83%
COc1ccnn2ncc(-c3ccnc(N(C)C)n3)c12,binding,1 µM,81%
Cc1c(C(=O)O)cc(-c2ccc(C3CCNCC3)cc2)c2ccc(-c3ccc(C(F)(F)F)cc3)cc12,"cell-free assay, competition with immobilised ligand",1 µM,100%
CC1CCCN1c1nccc(-c2cnn3ncccc23)n1 (stereo not shown),binding,1 µM,100%
COc1ccc2cc(OCC3(C(=O)O)CN(C(=O)c4ccc(F)cc4)C3)ccc2c1,"cell-free assay, competition with immobilised ligand",1 µM,100%
COc1ncc2cc3ccccc3nc2c1C#N,"cell-free assay, competition with immobilised ligand",5 µM,98%
C[C@H]1CCN(c2nccc(-c3cnn4ncccc34)n2)C1,binding,1 µM,94%
CNC(=O)c1ccc(Nc2ncc(C(F)(F)F)c(NCc3nccnc3N(C)S(C)(=O)=O)n2)cc1,"cell-free assay, competition with immobilised ligand",0.1 µM,83%
CN(C)c1nccc(-c2cnc3ncccn23)n1,binding,1 µM,100%
C[C@H](c1cccc(C#N)c1)n1cc(Cl)cc(C(N)=O)c1=N,"cell-free assay, competition with immobilised ligand",1 µM,100%
N[C@H]1CCN(c2nccc(-c3cnn4ncccc34)n2)C1,binding,1 µM,100%
CCS(=O)(=O)c1cc2cc(C[C@@](O)(CC(C)(C)c3ccc(F)cc3C(N)=O)C(F)(F)F)[nH]c2cn1,"cell-free assay, competition with immobilised ligand",1 µM,81%
CN(C)c1nccc(-c2cnn3ncccc23)n1,binding,1 µM,100%
Cc1cnc(Nc2ccc(C(=O)N3CCC(N4CCCC4)CC3)cc2)nc1-c1cc2ccccc2s1,"binding, competition with immobilised ligand",1 µM,73%
F[C@@H]1CCN(c2nccc(-c3cnn4ncccc34)n2)C1,binding,1 µM,100%
CCc1ccccc1C(=O)Nc1n[nH]c2c(C)c(F)c(C3C(C#N)=C(C)N(C)C(C)=C3C#N)cc12,"cell-free assay, competition with immobilised ligand",1 µM,78%
